The values that follow come from ChEMBL document CHEMBL1124576 (J Med Chem, 1989).

The target of test [1] is T1, Adrenergic receptor alpha-1 (Rattus norvegicus, UniProt P15823+P23944+P43140).
T1 sequence (P15823 whole entry): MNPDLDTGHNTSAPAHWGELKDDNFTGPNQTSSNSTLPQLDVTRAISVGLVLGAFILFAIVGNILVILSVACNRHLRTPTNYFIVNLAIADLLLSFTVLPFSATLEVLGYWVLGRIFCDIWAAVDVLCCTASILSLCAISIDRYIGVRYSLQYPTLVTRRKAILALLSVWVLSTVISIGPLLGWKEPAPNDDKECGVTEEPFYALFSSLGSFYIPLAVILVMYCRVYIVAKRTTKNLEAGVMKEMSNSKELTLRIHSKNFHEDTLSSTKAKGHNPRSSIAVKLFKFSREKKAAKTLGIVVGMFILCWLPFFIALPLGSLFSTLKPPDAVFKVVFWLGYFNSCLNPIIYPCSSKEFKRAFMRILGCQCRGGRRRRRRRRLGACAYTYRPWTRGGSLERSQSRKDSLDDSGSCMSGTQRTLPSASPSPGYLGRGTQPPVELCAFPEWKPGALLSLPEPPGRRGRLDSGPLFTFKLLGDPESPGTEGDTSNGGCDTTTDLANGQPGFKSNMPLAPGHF
T1 sequence (P23944 whole entry): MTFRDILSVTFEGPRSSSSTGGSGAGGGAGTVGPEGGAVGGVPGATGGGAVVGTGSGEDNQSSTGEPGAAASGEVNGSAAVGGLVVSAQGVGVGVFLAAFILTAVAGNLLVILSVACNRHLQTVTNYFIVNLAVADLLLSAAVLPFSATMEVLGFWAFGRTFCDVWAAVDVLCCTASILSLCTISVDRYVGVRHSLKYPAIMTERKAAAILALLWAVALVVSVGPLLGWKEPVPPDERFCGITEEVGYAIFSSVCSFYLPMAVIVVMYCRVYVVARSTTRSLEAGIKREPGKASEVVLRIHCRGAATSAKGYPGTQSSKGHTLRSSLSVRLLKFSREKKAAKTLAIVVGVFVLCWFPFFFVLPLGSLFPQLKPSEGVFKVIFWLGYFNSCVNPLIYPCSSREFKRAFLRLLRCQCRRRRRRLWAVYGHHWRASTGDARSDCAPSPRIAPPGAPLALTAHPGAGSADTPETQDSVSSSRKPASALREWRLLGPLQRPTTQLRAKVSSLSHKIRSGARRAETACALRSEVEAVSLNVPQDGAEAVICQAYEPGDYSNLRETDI
T1 sequence (P43140 whole entry): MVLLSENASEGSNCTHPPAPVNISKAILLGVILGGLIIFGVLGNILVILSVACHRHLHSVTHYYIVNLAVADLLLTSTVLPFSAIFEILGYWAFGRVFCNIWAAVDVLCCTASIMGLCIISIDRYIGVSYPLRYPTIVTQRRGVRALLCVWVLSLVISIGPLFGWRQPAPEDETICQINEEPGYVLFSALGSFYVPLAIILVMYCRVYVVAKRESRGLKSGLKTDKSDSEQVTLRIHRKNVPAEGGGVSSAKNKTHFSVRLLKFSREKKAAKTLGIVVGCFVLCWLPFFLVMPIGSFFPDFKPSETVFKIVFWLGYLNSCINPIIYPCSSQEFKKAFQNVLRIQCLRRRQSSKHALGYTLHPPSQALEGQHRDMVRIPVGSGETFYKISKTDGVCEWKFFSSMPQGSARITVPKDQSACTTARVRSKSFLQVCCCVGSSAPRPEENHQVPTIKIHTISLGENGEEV
As to the kind of experiment: Binding affinity against alpha-1 adrenergic receptor in rat cerebral cortical membrane, determined using [3H]prazosin as the radioligand.

A short description of test [2]: ratio of Oral and Intravenous inhibitory concentrations against reversal of clonidine-induced Mydriasis in rat was evaluated. Format: functional. In short, it runs like this: (§1)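 Rats given clonidine to induce mydriasis; test agent dosed iv or orally. Pupillary diameter measured 10 min after dosing. Value is the dose […] that reduces pupil diameter to 50% of the clonidine-induced maximum. Means of five determinations, SD under 10%. Ratio is oral over iv dose.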

Test [3] is filed under the species Oryctolagus cuniculus. As to the kind of experiment: Inhibition of phenylephrine-induced contraction of the rabbit aorta as a measure of functional alpha-1-adrenoceptor antagonism. The settings on record: read-out: pA2 (converted). In short, it runs like this:
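Rabbit aorta contracted with phenylephrine; alpha1 antagonism read as reversal of the contraction, expressed as pA2. Means of at least three separate determinations.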

The target of test [4] is T2, Adrenergic receptor alpha-2 (Rattus norvegicus, UniProt P22086+P19328+P22909).
T2 sequence (P22086 whole entry): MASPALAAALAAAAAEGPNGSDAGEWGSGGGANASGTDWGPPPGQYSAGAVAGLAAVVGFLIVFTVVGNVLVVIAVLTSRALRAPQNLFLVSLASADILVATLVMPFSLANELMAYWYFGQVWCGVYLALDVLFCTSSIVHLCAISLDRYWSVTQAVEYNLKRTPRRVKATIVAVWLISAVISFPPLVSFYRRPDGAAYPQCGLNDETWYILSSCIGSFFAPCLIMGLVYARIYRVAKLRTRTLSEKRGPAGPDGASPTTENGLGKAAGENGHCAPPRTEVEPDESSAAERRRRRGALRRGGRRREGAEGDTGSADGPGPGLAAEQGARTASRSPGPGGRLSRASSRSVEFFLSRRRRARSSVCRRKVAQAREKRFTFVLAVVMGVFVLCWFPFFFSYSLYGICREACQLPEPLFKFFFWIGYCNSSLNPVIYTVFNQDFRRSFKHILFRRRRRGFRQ
T2 sequence (P19328 whole entry): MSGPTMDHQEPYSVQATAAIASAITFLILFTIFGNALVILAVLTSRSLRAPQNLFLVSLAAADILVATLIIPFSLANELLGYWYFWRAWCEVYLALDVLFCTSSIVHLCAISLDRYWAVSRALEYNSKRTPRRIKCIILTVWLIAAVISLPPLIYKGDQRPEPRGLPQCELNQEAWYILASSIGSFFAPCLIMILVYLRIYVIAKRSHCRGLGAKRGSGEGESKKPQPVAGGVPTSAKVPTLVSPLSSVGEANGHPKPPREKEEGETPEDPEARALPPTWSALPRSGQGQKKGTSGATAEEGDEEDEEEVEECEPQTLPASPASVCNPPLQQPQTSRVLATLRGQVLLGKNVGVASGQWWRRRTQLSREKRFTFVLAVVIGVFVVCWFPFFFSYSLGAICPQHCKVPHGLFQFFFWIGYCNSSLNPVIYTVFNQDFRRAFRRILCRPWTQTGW
T2 sequence (P22909 whole entry): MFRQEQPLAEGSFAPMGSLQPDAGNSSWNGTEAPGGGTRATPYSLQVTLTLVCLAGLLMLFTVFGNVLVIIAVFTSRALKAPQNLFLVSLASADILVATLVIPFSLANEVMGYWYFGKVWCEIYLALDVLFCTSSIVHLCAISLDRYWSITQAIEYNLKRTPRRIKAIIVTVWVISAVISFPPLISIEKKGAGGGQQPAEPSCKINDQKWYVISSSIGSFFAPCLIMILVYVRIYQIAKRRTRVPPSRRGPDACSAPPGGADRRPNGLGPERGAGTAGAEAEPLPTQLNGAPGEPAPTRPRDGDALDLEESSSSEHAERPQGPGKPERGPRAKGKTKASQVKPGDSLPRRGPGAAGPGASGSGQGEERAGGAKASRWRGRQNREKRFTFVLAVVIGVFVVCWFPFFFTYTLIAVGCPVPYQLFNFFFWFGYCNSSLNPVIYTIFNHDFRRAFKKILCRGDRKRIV
The experiment in a line: Binding affinity against alpha-2 adrenergic receptor in rat cerebral cortical membrane, determined using [3H]- yohimbine as the radioligand.

In test [5] the test system is Rattus norvegicus. The experiment in a line: Reversal of clonidine-induced mydriasis in rat, after intravenous administration. Format: functional. The settings on record: read-out: ID50 (the source's name). In short, it runs like this:
as §1

Test [6] in a line: Antilog of pKi [3H]yohimbine minus PKi [3H]-prazosin was expressed as selectivity.
Test [7] deals with Rattus norvegicus. As to the kind of experiment: Reversal clonidine-induced mydriasis in rat, after oral administration. Format: functional. Conditions: read-out: ID50 (the source's name). In short, it runs like this:
as §1

Test [8] addresses Adrenergic receptor alpha-2 (Cavia porcellus). As to the kind of experiment: Ability to reverse inhibitory effects of UK-14304 on the contraction of guinea pig ileum as a measure of alpha-2 adrenergic receptor antagonism.
The nature of test [9]: Antilog of pA2 (Uk14304) minus PA2 (Phenylephrine) was expressed as selectivity. It counts as functional. In short, it runs like this:
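Guinea pig ileum contracted by field stimulation; alpha2 antagonism read as reversal of the inhibitory effect of UK-14304 on the contraction, expressed as pA2. Selectivity index is the antilog of pA2 (UK-14304) minus pA2 (phenylephrine). Means of at least three separate determinations.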

Test [10] relates to Rattus norvegicus. The experiment in a line: Beta-adrenoceptor binding density by administering 0.5 mg/kg (once daily for 14 days) in rats. It counts as functional. In short, it runs like this:
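Rats dosed 0.5 mg/kg once daily for 14 days. Cortical beta-adrenoceptor density measured as Bmax, fmol [3H]dihydroalprenolol bound per mg protein, and compared with untreated controls.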

Test [11] is described as follows: Antilog of pKi [3H]-yohimbine minus pKi [3H]prazosin.

Take `COc1ccc2c(c1)CCN1C[C@H]3CCCN(S(C)(=O)=O)[C@@H]3C[C@@H]21`: the “Log Ki” value in test [1] is on record as -5.29; in [4], -9.45. Also, the Ratio in test [2] was 14.6. Moreover, the Kb in test [3] was 794 nM. The ED50 in [5] was determined as 0.0065 mg/kg; in test [7], 0.095 mg/kg. Moreover, the Selectivity turned out to be 15000 in [6] and 4000 in test [9]. Also, the pA2 (in general, the negative logarithm of the molar antagonist concentration that doubles the agonist concentration needed for the same response) in [8] is 9.7. In test [10], this compound registered a Bmax of 57 fmol/mg.
With `COc1ccc2c(c1)CCN1C[C@@H]3CCCN(S(C)(=O)=O)[C@H]3C[C@H]21`, the Log Ki in [1] is more than -5; in test [4], -6.32. In addition, in [3], the Kb was 10000 nM. Besides, the ED50 in test [5] and in test [7] was more than 10 mg/kg in each case. Besides, the Selectivity in test [6] and in test [11] was more than 50 throughout. Besides, the pA2 in test [8] is listed as 6.5.
Regarding `COc1ccc2c(c1)CCN1CC3CCCN(S(C)(=O)=O)C3CC21` (stereo unspecified), the “Log Ki” value in test [1] was -4.99; in test [4] it was -9.18. Moreover, the Ratio in [2] is 16.2. Further, the Kb in test [3] was more than 1000 nM. The ED50 is 0.013 mg/kg in [5] and 0.21 mg/kg in [7]. The Selectivity is 15000 in test [6] and more than 4000 in test [9]. In addition, the pA2 in test [8] was found to be 9.7.
With `COC(=O)[C@@H]1[C@H]2C[C@H]3c4[nH]c5ccccc5c4CCN3C[C@@H]2CC[C@@H]1O` [YOHIMBINE], the ED50 in test [5] was determined as 0.185 mg/kg; in [7], 2.8 mg/kg.
The like results for `c1ccc2c(c1)OCC(C1=NCCN1)O2` (stereo unspecified) [IDAZOXAN] were, in that order, 0.017 mg/kg and 1.2 mg/kg.
